Data from ChEMBL document CHEMBL1157852, “Modulation of doxorubicin activity in cancer cells by conjugation with fatty acyl and terpenyl hydrazones” (Eur J Med Chem, 2010).
Active and inactive are the calls of the source. The calls are words filed in the database; no cut-off is given here.

Columns and labels:
[1] = Cytotoxicity against human 518A2 cells after 24 hrs by MTT assay; assay type: functional, cell-based; conditions: 518A2, 24 h
Summary of the method: (§1)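 MTT assay. Cells seeded and cultured 24 h, then exposed to compound for 24, 48 or 72 h. MTT added to a final 0.05% (HL-60, 518A2) or 0.1% (KB-V1, MCF-7) for 2 h. Formazan dissolved in 10% SDS/DMSO with 0.6% acetic acid; absorbance read at 570 nm against 630 nm background. Viability taken relative to untreated controls (100%). IC50 from concentration-response curves, mean ± SD of four independent experiments.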

[2] = Cytotoxicity against human 518A2 cells after 48 hrs by MTT assay; assay type: functional, cell-based; conditions: 518A2, 48 h; summary of the method: as §1
[3] = Cytotoxicity against human 518A2 cells after 72 hrs by MTT assay; assay type: functional, cell-based; conditions: 518A2, 72 h; summary of the method: as §1
HL-60 [4] = experiment: Cytotoxicity against human HL60 cells after 24 hrs by MTT assay; assay type: functional, cell-based; conditions: HL-60, 24 h; summary of the method: as §1
HL-60 [5] = experiment: Cytotoxicity against human HL60 cells after 48 hrs by MTT assay; assay type: functional, cell-based; conditions: HL-60, 48 h; summary of the method: as §1
HL-60 [6] = experiment: Cytotoxicity against human HL60 cells after 72 hrs by MTT assay; assay type: functional, cell-based; conditions: HL-60, 72 h; summary of the method: as §1
[7] = Cytotoxicity against human vinblastine-resistant KBV1 cells after 24 hrs by MTT assay; assay type: functional, cell-based; conditions: KB-V1, 24 h; summary of the method: as §1
[8] = Cytotoxicity against human vinblastine-resistant KBV1 cells after 48 hrs by MTT assay; assay type: functional, cell-based; conditions: KB-V1, 48 h; summary of the method: as §1
[9] = Cytotoxicity against human vinblastine-resistant KBV1 cells after 72 hrs by MTT assay; assay type: functional, cell-based; conditions: KB-V1, 72 h; summary of the method: as §1
MCF7 [10] = experiment: Cytotoxicity against human topotecan-resistant MCF7 cells after 24 hrs by MTT assay; assay type: functional, cell-based; conditions: MCF7, 24 h; summary of the method: as §1
MCF7 [11] = experiment: Cytotoxicity against human topotecan-resistant MCF7 cells after 48 hrs by MTT assay; assay type: functional, cell-based; conditions: MCF7, 48 h; summary of the method: as §1
MCF7 [12] = experiment: Cytotoxicity against human topotecan-resistant MCF7 cells after 72 hrs by MTT assay; assay type: functional, cell-based; conditions: MCF7, 72 h; summary of the method: as §1
518A2 [13] = experiment: Induction of apoptosis in human 518A2 cells assessed as appearance of intact mitochondria in cytosol at 5 uM after 6 hrs using JC1 dye relative to control; assay type: functional
Summary of the method: (§2)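 Mitochondrial membrane potential measured with JC-1. Cells exposed to 5 µM compound for 6 or 18 h, pelleted at 400 g, stained with 0.2× JC-1 at 37 °C for 15 min (HL-60) or 35 min (518A2), washed and resuspended in PBS. Red fluorescence (ex 585/em 590 nm) and green (ex 510/em 527 nm) read; red/green ratio relative to untreated controls (100%). Mean ± SD, four independent experiments.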

518A2 [14] = experiment: Induction of apoptosis in human 518A2 cells assessed as appearance of intact mitochondria in cytosol at 5 uM after 18 hrs using JC1 dye relative to control; assay type: functional; summary of the method: as §2
HL-60 [15] = experiment: Induction of apoptosis in human HL60 cells assessed as appearance of intact mitochondria in cytosol at 5 uM after 6 hrs using JC1 dye relative to control; assay type: functional; summary of the method: as §2
HL-60 [16] = experiment: Induction of apoptosis in human HL60 cells assessed as appearance of intact mitochondria in cytosol at 5 uM after 18 hrs using JC1 dye relative to control; assay type: functional; summary of the method: as §2
[17] = Cytotoxicity against human 518A2 cells assessed as increase in ROS production at 5 uM after 24 hrs by NBT reduction assay relative to control; assay type: functional
Summary of the method: (§3)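 NBT assay. HL-60 cells (0.5×10⁶/mL) or trypsinised 518A2 cells (5×10⁴/mL) pre-incubated 24 h at 37 °C, then given compound at a final 5 µM for 24 or 72 h. Medium removed; cells incubated with 0.1% NBT for 1 h (HL-60) or 4 h (518A2). Diformazan dissolved in 2 M KOH/DMSO; A630 read against 405 nm. Given as % of untreated controls; double quadruplicates.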

[18] = Cytotoxicity against human 518A2 cells assessed as increase in ROS production at 5 uM after 72 hrs by NBT reduction assay relative to control; assay type: functional; summary of the method: as §3
HL-60 [19] = experiment: Cytotoxicity against human HL60 cells assessed as increase in ROS production at 5 uM after 24 hrs by NBT reduction assay relative to control; assay type: functional; summary of the method: as §3
HL-60 [20] = experiment: Cytotoxicity against human HL60 cells assessed as increase in ROS production at 5 uM after 72 hrs by NBT reduction assay relative to control; assay type: functional; summary of the method: as §3
HL-60 [21] = experiment: Induction of apoptosis in human HL60 cells assessed as DNA ladder formation at 5 uM after 24 hrs by agarose gel electrophoresis; assay type: functional, cell-based
Summary of the method: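 HL-60 cells incubated with 5 µM compound for 24 h, then examined for DNA ladder patterns.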

HL-60 [22] = experiment: Induction of apoptosis in human HL60 cells assessed as increase of caspase 9 activity at 5 uM after 12 hrs by luminometric assay; assay type: functional, cell-based
Summary of the method: (§4)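 HL-60 leukaemia cells were treated with test compound and sampled at intervals from 1 to 24 h. Protein was measured by Bradford. Caspase-9 (Caspase-Glo 8 for line 1) was read from a luminogenic peptide substrate as relative luminescence.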

HL-60 [23] = experiment: Induction of apoptosis in human HL60 cells assessed as increase of caspase 8 activity at 5 uM after 12 hrs by luminometric assay; assay type: functional, cell-based
Summary of the method: (§5)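 HL-60 and 518A2 cells treated with 5 µM compound and sampled at intervals from 1 to 24 h. Lysed in 50 mM Tris-HCl pH 7.4, 150 mM NaCl, 1% Triton X-100 with protease inhibitors for 15 min at 4 °C, spun at 800 g. Protein measured by Bradford. Caspase-3/7, -8 and -9 activities read with luminogenic peptide substrates; reported as relative luminescence.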

HL-60 [24] = experiment: Induction of apoptosis in human HL60 cells assessed as increase of caspase 3 activity at 5 uM after 18 hrs by luminometric assay; assay type: functional, cell-based; summary of the method: as §5
HL-60 [25] = experiment: Induction of apoptosis in human HL60 cells assessed as increase of caspase 8 activity at 5 uM after 24 hrs by luminometric assay; assay type: functional, cell-based; summary of the method: as §5
518A2 [26] = experiment: Induction of apoptosis in human 518A2 cells assessed as increase of caspase 8 activity at 5 uM after 6 hrs by luminometric assay; assay type: functional, cell-based; summary of the method: as §5
518A2 [27] = experiment: Induction of apoptosis in human 518A2 cells assessed as increase of caspase 3 activity at 5 uM after 8 hrs by luminometric assay; assay type: functional, cell-based; summary of the method: as §5
HL-60 [28] = experiment: Induction of apoptosis in human HL60 cells assessed as increase of ratio of Bax to Bcl-2 mRNA expression at 5 uM after 6 to 18 hrs by RT-PCR analysis; assay type: functional, cell-based
Summary of the method: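 Real-time PCR of bax and bcl-2 mRNA in HL-60 cells after 6 h and 18 h exposure to test compound. Each gene was normalised to GAPDH, and the bax/bcl-2 expression ratio was reported.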

518A2 [29] = experiment: Induction of apoptosis in human 518A2 cells assessed as increase of ratio of Bax to Bcl-2 mRNA expression at 5 uM after 6 to 18 hrs by RT-PCR analysis; assay type: functional, cell-based
Summary of the method: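 518A2 cells exposed to 5 µM compound for 6 h or 18 h. bax and bcl-2 mRNA quantified by real-time PCR, normalised to GAPDH, and expressed as the bax/bcl-2 ratio.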

HL-60 [30] = experiment: Induction of apoptosis in human HL60 cells assessed as increase of caspase 8 activity at 5 uM after 8 to 18 hrs by luminometric assay; assay type: functional, cell-based; summary of the method: as §4
HL-60 [31] = experiment: Induction of apoptosis in human HL60 cells assessed as increase of caspase 3 activity at 5 uM after 8 to 18 hrs by luminometric assay; assay type: functional, cell-based; summary of the method: as §5
HL-60 [32] = experiment: Induction of apoptosis in human HL60 cells assessed as increase of caspase 9 activity at 5 uM measured up to 24 hrs by luminometric assay; assay type: functional, cell-based; summary of the method: as §4

SMILES	IC50 [1] [µM]	IC50 [2] [µM]	IC50 [3] [µM]	IC50 (HL-60 [4]) [µM]	IC50 (HL-60 [5]) [µM]	IC50 (HL-60 [6]) [µM]	IC50 [7] [µM]	IC50 [8] [µM]	IC50 [9] [µM]	IC50 (MCF7 [10]) [µM]	IC50 (MCF7 [11]) [µM]	IC50 (MCF7 [12]) [µM]	Activity (518A2 [13]) [%]	Activity (518A2 [14]) [%]	Activity (HL-60 [15]) [%]	Activity (HL-60 [16]) [%]	Activity [17] [%]	Activity [18] [%]	Activity (HL-60 [19]) [%]	Activity (HL-60 [20]) [%]	other results
CCCCC/C=C\C/C=C\CCCCCCCC(=O)N/N=C(\CO)[C@]1(O)Cc2c(O)c3c(c(O)c2[C@@H](O[C@H]2C[C@H](N)[C@H](O)[C@H](C)O2)C1)C(=O)c1c(OC)cccc1C3=O.Cl [DOXORUBICIN LINOLEYLHYDRAZONE HYDROCHLORIDE]	2.9	1.8	1.6	5.6	2.8	3.8	29.6	18.7	19.7	40.5	20.3	9.9	80	97	88	87	1.6	2.3	0.4	1.4	
CCCCCCCC/C=C\CCCCCCCC(=O)N/N=C(\CO)[C@]1(O)Cc2c(O)c3c(c(O)c2[C@@H](O[C@H]2C[C@H](N)[C@H](O)[C@H](C)O2)C1)C(=O)c1c(OC)cccc1C3=O.Cl [DOXORUBICIN OLEYLHYDRAZONE HYDROCHLORIDE]	0.67	0.39	0.42	1.2	0.56	0.56	32.5	17.7	12.7	14.6	6.2	6.6	96	99	103	104	2.8	4.4	0.6	4	
COc1cccc2c1C(=O)c1c(O)c3c(c(O)c1C2=O)C[C@@](O)(/C(CO)=N/NC(=O)CCCCC(=O)O[C@@H]1C[C@H](C)CC[C@H]1C(C)C)C[C@@H]3O[C@H]1C[C@H](N)[C@H](O)[C@H](C)O1.Cl	1.2	0.42	0.32	0.39	0.33	0.33	> 100	34.9	23.3	6.7	4.7	2.4	82	79	93	66	2.2	1.5	1	5.7	
COc1cccc2c1C(=O)c1c(O)c3c(c(O)c1C2=O)C[C@@](O)(/C(CO)=N/NC(=O)CCCCCCCC(=O)O[C@@H]1C[C@H](C)CC[C@H]1C(C)C)C[C@@H]3O[C@H]1C[C@H](N)[C@H](O)[C@H](C)O1.Cl	0.82	0.51	0.46	0.4	0.49	0.37	79.6	21.5	21.8	10.2	7.2	4.3	83	72	84	68	1.4	1.3	1	6.8	
COc1cccc2c1C(=O)c1c(O)c3c(c(O)c1C2=O)C[C@@](O)(/C(CO)=N/NC(=O)CC(=O)O[C@@H]1C[C@H](C)CC[C@H]1C(C)C)C[C@@H]3O[C@H]1C[C@H](N)[C@H](O)[C@H](C)O1.Cl [DOXORUBICIN MENTHOXYCARBONYLACETYLHYDRAZONE HYDROCHLORIDE]	0.71	0.54	0.14	0.57	0.26	0.23	17.8	18.4	10.3	8.4	3.8	2.7	93	61	76	36	3	16.2	3.8	11.2	Activity (HL-60 [21]): Active; Activity (HL-60 [22]): Active; Activity (HL-60 [23]): Active; Activity (HL-60 [24]): Active; Activity (HL-60 [25]): Active; Activity (518A2 [26]): Active; Activity (518A2 [27]): Active; Activity (HL-60 [28]): Active; Activity (518A2 [29]): Active
COc1cccc2c1C(=O)c1c(O)c3c(c(O)c1C2=O)C[C@@](O)(/C(CO)=N/NC(=O)CCCCCCCCCCC(=O)O[C@H]1C[C@H]2CC[C@]1(C)C2(C)C)C[C@@H]3O[C@H]1C[C@H](N)[C@H](O)[C@H](C)O1.Cl	0.57	0.23	0.19	0.23	0.19	0.13	68.8	20.7	24.2	6.3	3.8	1.8	66	73	78	65	2.7	3.8	1.8	7.9	
CC/C=C\C/C=C\C/C=C\CCCCCCCC(=O)N/N=C(\CO)[C@]1(O)Cc2c(O)c3c(c(O)c2[C@@H](O[C@H]2C[C@H](N)[C@H](O)[C@H](C)O2)C1)C(=O)c1c(OC)cccc1C3=O.Cl [DOXORUBICIN LINOLENOYLHYDRAZONE HYDROCHLORIDE]	7.4	0.32	0.14	5.1	1.2	0.81	40.8	20.5	14	5.7	4.3	3.6	120	96	103	71	2.9	45.1	1	3	Activity (HL-60 [21]): Active; Activity (HL-60 [30]): Active; Activity (HL-60 [31]): Active; Activity (HL-60 [32]): inactive; Activity (HL-60 [28]): Active; Activity (518A2 [29]): Active
